According to ChEMBL document CHEMBL1122889, “Amino acid derived latent isocyanates: irreversible inactivation of porcine pancreatic elastase and human leukocyte elastase” (J Med Chem, 1985):

Key:
[1] = biological target: T1, Pancreatic elastase (Sus scrofa) (UniProt P08419+P00772); assay: k3 value was evaluated for the inhibition of porcine pancreatic elastase; assay type: protein assay
Procedure, shortened: (§1)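 PPE, 9.0 × 10⁻⁶ M, incubated with inhibitor in acetonitrile in 50 mM phosphate pH 6.5 at 25 °C, at inhibitor:enzyme ratios of 20–150. Aliquots taken over time were assayed with Boc-L-Ala-p-nitrophenyl ester: 30 s preincubation, then absorbance change over 2 min at 347.5 nm. Controls contained acetonitrile. Kobs came from ln(Et/E0) vs time, two runs per concentration. Ki and k3 came from the double-reciprocal replot, and k3/Ki was computed.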

[2] = biological target: Pancreatic elastase (Sus scrofa, UniProt P08419+P00772); assay: Ki value was evaluated for the inhibition of porcine pancreatic elastase; assay type: protein assay; procedure, shortened: as §1
[3] = biological target: T2, Neutrophil elastase (Homo sapiens, UniProt P08246); assay: Ki value was evaluated for the inhibition of human leukocyte elastase
T2 sequence (P08246 whole entry): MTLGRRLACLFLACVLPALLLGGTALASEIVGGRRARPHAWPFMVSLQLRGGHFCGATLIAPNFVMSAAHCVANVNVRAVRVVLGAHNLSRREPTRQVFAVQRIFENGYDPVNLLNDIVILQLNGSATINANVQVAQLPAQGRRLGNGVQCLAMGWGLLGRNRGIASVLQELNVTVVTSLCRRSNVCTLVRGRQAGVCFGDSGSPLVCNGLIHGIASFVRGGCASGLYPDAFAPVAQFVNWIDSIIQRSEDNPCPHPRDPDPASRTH
Procedure, shortened: (§2)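 HLE, 1.6 × 10⁻⁷ M, in Tris-HCl buffer pH 8.0 at 25 °C. Inhibitor was dissolved in N-methylpyrrolidinone. Loss of activity was followed continuously with succinyl-L-trialanyl-p-nitroanilide at 410 nm as a pseudo-first-order reaction, and rate constants were found by the Tsou method. Ki and k3 were taken from the double-reciprocal replot 1/kobsd vs 1/[I].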

[4] = biological target: T3, Neutrophil elastase (Homo sapiens) (UniProt P08246); assay: k3 value was evaluated for the inhibition of human leukocyte elastase; procedure, shortened: as §2
T3 sequence (whole entry): T2 sequence (P08246 whole entry)

[5] = biological target: T3, Neutrophil elastase (Homo sapiens); assay: Percent inhibition against human leukocyte elastase; settings: concentration not given here
Procedure, shortened: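 HLE, 1.53 × 10⁻⁴ M stock in Tris-HCl pH 7.5, was incubated with inhibitor for 20 min. Residual activity was assayed by adding succinyltrialanyl-p-nitroanilide (2.3 × 10⁻³ M stock in Tris buffer).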

[6] = biological target: T1, Pancreatic elastase (Sus scrofa); assay: Percent inhibition against porcine pancreatic elastase; assay type: protein assay; settings: concentration not given here
Procedure, shortened: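 PPE, 4.50 × 10⁻⁶ M stock in phosphate buffer pH 6.5, was incubated at 25 °C for 20 min with inhibitor (2.50 × 10⁻³ M stock in acetonitrile). Remaining activity was assayed by adding Boc-L-alanyl-p-nitroanilide (2.22 × 10⁻² M stock).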

[7] = biological target: T1, Pancreatic elastase (Sus scrofa); assay: k3 value was evaluated for the inhibition of porcine pancreatic Elastase; assay type: protein assay; procedure, shortened: as §1
[8] = biological target: T1, Pancreatic elastase (Sus scrofa); assay: k3/k1 ratio of the compound; assay type: protein assay; procedure, shortened: as §1

Row | SMILES | Ki [2] [µM] | k3 [7] [s⁻¹] | further results
1 | COC(=O)[C@@H](NC(=O)n1ccnc1)C(C)C | 1110 |  | k3 [1]: 0.183 min⁻¹; Ki [3]: 1800 µM; k3 [4]: 20.8 min⁻¹
2 | CCCC(N=C=O)C(=O)OC (centres undefined) |  |  | inhibition [5]: 100%; inhibition [6]: 98%
3 | CCCCNC(=O)n1ccnc1C | 2410 | 0.005 | 
4 | COC(=O)[C@H](CCSC)NC(=O)n1ccnc1 |  |  | inhibition [5]: 100%; inhibition [6]: 0%
5 | COC(=O)C(CCSC)N=C=O (centres undefined) |  |  | inhibition [5]: 100%; inhibition [6]: 27%
6 | CCC(C)[C@H](NC(=O)n1ccnc1)C(=O)OC (some centres undefined) | 1220 | 0.00117 | k3/k1 [8]: 1 M⁻¹ s⁻¹
7 | CCCCNC(=O)n1ccnc1CC | 470 | 0.002 | 
8 | CCC[C@H](NC(=O)n1ccnc1)C(=O)OC | 840 | 0.00537 | Ki [3]: 320 µM; k3 [4]: 9.6 min⁻¹
9 | CCCCNC(=O)n1ccnc1 | 1400 |  | k3 [1]: 0.66 min⁻¹
10 | CCCCNC(=O)n1cnc(C)c1 | 7230 | 0.001 | 
11 | COC(=O)[C@H](CC(C)C)NC(=O)n1ccnc1 | 1170 | 0.000667 | k3/k1 [8]: 0.5 M⁻¹ s⁻¹
12 | CCCCC(NC(=O)n1ccnc1)C(=O)OC (centres undefined) | 1940 | 0.00425 | Ki [3]: 1000 µM; k3 [4]: 10 min⁻¹
13 | CCCCCCCc1nccn1C(=O)NCCCC | 2410 | 0.002 | 
